Assays:
Assay type in all cases: ADME, organism-based
[1] = Pharmacokinetic parameter (AUC) was determined after administering 1 mg/kg of compound intravenously in rat no.9 belonging to the phenotype EM (extensive metaboliser); design: dose 1 mg/kg, route intravenous; conditions: in vivo, iv
In short: (§1)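 Male Sprague–Dawley rats (n = 4) were first phenotyped by a 3 mg/kg oral dose. Plasma taken at 30 min was run on HPLC, and a metabolite peak present marked EM, absent marked PM. After a 1-week washout, each phenotype (n = 2) received 1 mg/kg intravenously. Plasma concentration was determined by HPLC.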

[2] = Pharmacokinetic parameter (AUC) was determined after administering 1 mg/kg of compound intravenously in rat no.10 belonging to the phenotype […] (poor metaboliser); design: dose 1 mg/kg, route intravenous; conditions: in vivo, iv; in short: as §1
[3] = Plasma clearance was determined after administering 1 mg/kg of compound intravenously in rat no.9 belonging to the phenotype EM (extensive metaboliser); design: dose 1 mg/kg, route intravenous; conditions: iv; in short: as §1
[4] = Volume of distribution at steady state was determined after administering 1 mg/kg of compound intravenously in rat no.10 belonging to the phenotype […] (poor metaboliser); design: dose 1 mg/kg, route intravenous; conditions: in vivo, iv, read-out: Vdss; in short: as §1
[5] = Plasma clearance was determined after administering 1 mg/kg of compound intravenously in rat no.10 belonging to the phenotype […] (poor metaboliser); design: dose 1 mg/kg, route intravenous; conditions: iv; in short: as §1
[6] = Pharmacokinetic parameter (AUC) was determined after administering 1 mg/kg of compound intravenously in rat no.8 belonging to the phenotype EM (extensive metaboliser); design: dose 1 mg/kg, route intravenous; conditions: in vivo, iv; in short: as §1
[7] = Half-life period of intravenously administered compound (1 mg/kg) in rat no.11 belonging to the phenotype […] (poor metaboliser); conditions: in vivo, iv; in short: as §1
[8] = Plasma clearance was determined after administering 1 mg/kg of compound intravenously in rat no.11 belonging to the phenotype […] (poor metaboliser); design: dose 1 mg/kg, route intravenous; conditions: iv; in short: as §1
[9] = Pharmacokinetic parameter (AUC) was determined after administering 1 mg/kg of compound intravenously in rat no.11 belonging to the phenotype […] (poor metaboliser); design: dose 1 mg/kg, route intravenous; conditions: in vivo, iv; in short: as §1
[10] = Volume of distribution at steady state was determined after administering 1 mg/kg of compound intravenously in rat no.11 belonging to the phenotype EM (poor metaboliser); design: dose 1 mg/kg, route intravenous; conditions: in vivo, iv, read-out: Vdss; in short: as §1
[11] = Half-life period of intravenously administered compound (1 mg/kg) in rat no.10 belonging to the phenotype […] (poor metaboliser); conditions: in vivo, iv; in short: as §1
[12] = Volume of distribution at steady state was determined after administering 1 mg/kg of compound intravenously in rat no.8 belonging to the phenotype EM (extensive metaboliser); design: dose 1 mg/kg, route intravenous; conditions: in vivo, iv, read-out: Vdss; in short: as §1
[13] = Half-life period of intravenously administered compound (1 mg/kg) in rat no.8 belonging to the phenotype EM (extensive metaboliser); conditions: in vivo, iv; in short: as §1
[14] = Half-life period of intravenously administered compound (1 mg/kg) in rat no.9 belonging to the phenotype EM (extensive metaboliser); conditions: in vivo, iv; in short: as §1
[15] = Plasma clearance was determined after administering 1 mg/kg of compound intravenously in rat no.8 belonging to the phenotype EM (extensive metaboliser); design: dose 1 mg/kg, route intravenous; conditions: iv; in short: as §1
[16] = Volume of distribution at steady state was determined after administering 1 mg/kg of compound intravenously in rat no.9 belonging to the phenotype EM (extensive metaboliser); design: dose 1 mg/kg, route intravenous; conditions: in vivo, iv, read-out: Vdss; in short: as §1
[17] = Plasma clearance was determined after administering 1 mg/kg of compound intravenously in rat no.2 belonging to phenotype EM (extensive metabolizer); design: dose 1 mg/kg, route intravenous; conditions: iv
In short: (§2)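 Male Sprague–Dawley rats (nos. 1–4) were dosed intravenously at 1 mg/kg. Plasma drug concentration was measured by HPLC. Parameters were derived by model-independent analysis. Rats were classed as extensive or poor metabolizers from their plasma profiles.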

[18] = Pharmacokinetic parameter (AUC) was determined after administering 30 mg/kg of compound orally in rat no.6 belonging to phenotype EM (extensive metabolizer); design: dose 30 mg/kg, route oral; conditions: in vivo, po
In short: (§3)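 Male Sprague–Dawley rats (nos. 5–7) were given 30 mg/kg orally. Plasma concentration was determined by HPLC. Tmax, T1/2, MRT, Cmax and AUC came from model-independent analysis. Extensive and poor metabolizers were assigned from the concentration–time profiles.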

[19] = Maximum time of retention of orally administered compound (30 mg/kg) in rat no.5 belonging to phenotype PM (poor metabolizer); conditions: in vivo, po; in short: as §3
[20] = Half-life period of intravenously administered compound (1 mg/kg) in rat no.3 belonging to phenotype EM (extensive metabolizer); conditions: in vivo, iv, read-out: T1/2 beta (converted); in short: as §2
[21] = Maximum plasma concentration was determined after administering 30 mg/kg of compound orally in rat no.5 belonging to phenotype PM (poor metabolizer); design: dose 30 mg/kg, route oral; conditions: po; in short: as §3
[22] = Mean residence time of intravenously administered compound (1 mg/kg) in rat no.2 belonging to phenotype EM (extensive metabolizer); conditions: in vivo, iv; in short: as §2
[23] = Volume of distribution at steady state was determined after administering 1 mg/kg of compound intravenously in rat no.1 belonging to phenotype EM (extensive metabolizer); design: dose 1 mg/kg, route intravenous; conditions: in vivo, iv, read-out: Vdss; in short: as §2
[24] = Half-life period of orally administered compound (30 mg/kg) in rat no.5 belonging to phenotype PM (poor metabolizer); conditions: in vivo, po; in short: as §3
[25] = Pharmacokinetic parameter (AUC) was determined after administering 1 mg/kg of compound intravenously in rat no.1 belonging to phenotype EM (extensive metabolizer); design: dose 1 mg/kg, route intravenous; conditions: in vivo, iv; in short: as §2
[26] = Mean residence time after oral administration of 30 mg/kg of compound in rat no.6 belonging to phenotype EM (extensive metabolizer); design: dose 30 mg/kg, route oral; conditions: in vivo; in short: as §3
[27] = Volume of distribution at steady state was determined after administering 1 mg/kg of compound intravenously in rat no.3 belonging to phenotype EM (extensive metabolizer); design: dose 1 mg/kg, route intravenous; conditions: in vivo, iv, read-out: Vdss; in short: as §2
[28] = Half-life period of intravenously administered compound (1 mg/kg) in rat no.2 belonging to phenotype EM (extensive metabolizer); conditions: in vivo, iv, read-out: T1/2 beta (converted); in short: as §2
[29] = Maximum plasma concentration was determined after administering 30 mg/kg of compound orally in rat no.6 belonging to phenotype EM (extensive metabolizer); design: dose 30 mg/kg, route oral; conditions: po; in short: as §3
[30] = Plasma clearance was determined after administering 1 mg/kg of compound intravenously in rat no.4 belonging to phenotype PM (poor metabolizer); design: dose 1 mg/kg, route intravenous; conditions: iv; in short: as §2
[31] = Pharmacokinetic parameter (AUC) was determined after administering 30 mg/kg of compound orally in rat no.7 belonging to phenotype PM (poor metabolizer); design: dose 30 mg/kg, route oral; conditions: in vivo, po; in short: as §3
[32] = Maximum plasma concentration was determined after administering 30 mg/kg of compound orally n rat no.7 belonging to phenotype PM (poor metabolizer); design: dose 30 mg/kg, route oral; conditions: po; in short: as §3
[33] = Volume of distribution at steady state was determined after administering 1 mg/kg of compound intravenously in rat no.2 belonging to phenotype EM (extensive metabolizer); design: dose 1 mg/kg, route intravenous; conditions: in vivo, iv, read-out: Vdss; in short: as §2
[34] = Plasma clearance was determined after administering 1 mg/kg of compound intravenously in rat no.1 belonging to phenotype EM (extensive metabolizer); design: dose 1 mg/kg, route intravenous; conditions: iv; in short: as §2
[35] = Mean residence time of intravenously administered compound (1 mg/kg) in rat no.1 belonging to phenotype EM (extensive metabolizer); conditions: in vivo, iv; in short: as §2
[36] = Plasma clearance was determined after administering 1 mg/kg of compound intravenously in rat no.3 belonging to phenotype EM (extensive metabolizer); design: dose 1 mg/kg, route intravenous; conditions: iv; in short: as §2
[37] = Half-life period of orally administered compound (30 mg/kg) in rat no.6 belonging to phenotype EM (extensive metabolizer); conditions: in vivo, po; in short: as §3
[38] = Pharmacokinetic parameter (AUC) was determined after administering 1 mg/kg of compound intravenously in rat no.4 belonging to phenotype PM (poor metabolizer); design: dose 1 mg/kg, route intravenous; conditions: in vivo, iv; in short: as §2
[39] = Mean residence time of intravenously administered compound (1 mg/kg) in rat no.4 belonging to phenotype PM (poor metabolizer); conditions: in vivo, iv; in short: as §2
[40] = Volume of distribution at steady state was determined after administering 1 mg/kg of compound intravenously in rat no.4 belonging to phenotype PM (poor metabolizer); design: dose 1 mg/kg, route intravenous; conditions: in vivo, iv, read-out: Vdss; in short: as §2
[41] = Pharmacokinetic parameter (AUC) was determined after administering 1 mg/kg of compound intravenously in rat no.3 belonging to phenotype EM (extensive metabolizer); design: dose 1 mg/kg, route intravenous; conditions: in vivo, iv; in short: as §2
[42] = Half-life period of intravenously administered compound (1 mg/kg) in rat no.1 belonging to phenotype EM (extensive metabolizer); conditions: in vivo, iv, read-out: T1/2 beta (converted); in short: as §2
[43] = Mean residence time after oral administration of 30 mg/kg of compound in rat no.7 belonging to phenotype PM (poor metabolizer); design: dose 30 mg/kg, route oral; conditions: in vivo; in short: as §3
[44] = Pharmacokinetic parameter (AUC) was determined after administering 30 mg/kg of compound orally in rat no.5 belonging to phenotype PM (poor metabolizer); design: dose 30 mg/kg, route oral; conditions: in vivo, po; in short: as §3
[45] = Mean residence time after oral administration of 30 mg/kg of compound in rat no.5 belonging to phenotype PM (poor metabolizer); design: dose 30 mg/kg, route oral; conditions: in vivo; in short: as §3
[46] = Maximum time of retention of orally administered compound (30 mg/kg) in rat no.6 belonging to phenotype EM (extensive metabolizer); conditions: in vivo, po; in short: as §3
[47] = Half-life period of intravenously administered compound (1 mg/kg) in rat no.4 belonging to phenotype PM (poor metabolizer); conditions: in vivo, iv, read-out: T1/2 beta (converted); in short: as §2
[48] = Mean residence time of intravenously administered compound (1 mg/kg) in rat no.3 belonging to phenotype EM (extensive metabolizer); conditions: in vivo, iv; in short: as §2
[49] = Maximum time of retention of orally administered compound (30 mg/kg) in rat no.7 belonging to phenotype PM (poor metabolizer); conditions: in vivo, po; in short: as §3
[50] = Half-life period of orally administered compound (30 mg/kg) in rat no.7 belonging to phenotype PM (poor metabolizer); conditions: in vivo, po; in short: as §3
[51] = read-out: T1/2 alpha (converted)
[52] = read-out: T1/2 beta (converted)

Which results are given for `COCCOc1cc2c(N3CCN(C(=O)Nc4ccc(C#N)cc4)CC3)ncnc2cc1OC`?
AUC [1]: 1260 ng·h/mL; AUC [2]: 1280 ng·h/mL; clearance [3]: 13.2 mL/min/kg; Vd [4]: 0.232 L/kg; clearance [5]: 13.1 mL/min/kg; AUC [6]: 1160 ng·h/mL; half-life [7, 51]: 3.58 min; half-life [7, 52]: 13.1 min; clearance [8]: 17.5 mL/min/kg; AUC [9]: 950 ng·h/mL; Vd [10]: 0.286 L/kg; half-life [11, 51]: 1.9 min; half-life [11, 52]: 15.5 min; Vd [12]: 0.215 L/kg; half-life [13, 51]: 2.69 min; half-life [13, 52]: 13.8 min; half-life [14, 51]: 2.99 min; half-life [14, 52]: 15.7 min; clearance [15]: 14.4 mL/min/kg; Vd [16]: 0.252 L/kg

Which results are given for `COc1cc2ncnc(N3CCN(C(=O)Nc4ccc(C#N)cc4)CC3)c2cc1OC`?
clearance [17]: 6.73 mL/min/kg; AUC [18]: 26300 ng·h/mL; Tmax [19]: 480 min; half-life [20]: 23.4 min; Cmax [21]: 50700 ng/mL; MRT [22]: 23.4 min; Vd [23]: 0.22 L/kg; half-life [24]: 315 min; AUC [25]: 2870 ng·h/mL; MRT [26]: 235 min; Vd [27]: 0.15 L/kg; half-life [28]: 27 min; Cmax [29]: 5220 ng/mL; clearance [30]: 0.707 mL/min/kg; AUC [31]: 455000 ng·h/mL; Cmax [32]: 35200 ng/mL; Vd [33]: 0.16 L/kg; clearance [34]: 5.82 mL/min/kg; MRT [35]: 39 min; clearance [36]: 6.88 mL/min/kg; half-life [37]: 152 min; AUC [38]: 23600 ng·h/mL; MRT [39]: 252 min; Vd [40]: 0.18 L/kg; AUC [41]: 2420 ng·h/mL; half-life [42]: 58.2 min; MRT [43]: 382 min; AUC [44]: 815000 ng·h/mL; MRT [45]: 514 min; Tmax [46]: 120 min; half-life [47]: 186 min; MRT [48]: 21 min; Tmax [49]: 120 min; half-life [50]: 204 min
